Reference: ChEMBL document CHEMBL1127075, “Structural modification of 5-aryl-2,3-dihydroimidazo[2,1-a]isoquinoline platelet activating factor receptor antagonists” (J Med Chem, 1993)

Experiments:
[1] = target: Platelet-activating factor receptor (Homo sapiens, UniProt P25105); assay: In vitro PAF antagonistic activity by determining [3H]PAF binding to the PAF-receptor of human platelets
Method in brief: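 Human platelets incubated with [3H]PAF; free ligand removed by centrifugation, bound radioactivity counted 1 min by liquid scintillation. Specific binding = total minus nonspecific binding (0.37 mM unlabeled PAF).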

Cavia porcellus [2] = assay: In vivo PAF induced bronchoconstriction tested in guinea pig at 20 mg/kg dose; format: functional
Method in brief: (§1)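 Anesthetized guinea pigs given compound po in H2O at 20 mg/kg, 2 h before iv PAF (0.05 mg/kg); percent inhibition of bronchoconstriction (Konzett-Rosler) or hemoconcentration, three to five animals.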

Cavia porcellus [3] = assay: In vivo PAF induced hemoconcentration tested in guinea pig at 20 mg/kg dose; format: functional; method in brief: as §1
Cavia porcellus [4] = assay: In vivo PAF induced bronchoconstriction tested in guinea pig; format: functional
Method in brief: (§2)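 Anesthetized guinea pigs, compound given po in H2O 2 h before iv PAF challenge (0.05 mg/kg); bronchoconstriction (Konzett-Rosler) and hemoconcentration measured. ED50 from dose-response curves, at least five doses, four to seven animals per dose.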

Cavia porcellus [5] = assay: In vivo PAF induced hemoconcentration tested in guinea pig; format: functional; method in brief: as §2

Chain of Platelet-activating factor receptor (P25105 whole entry): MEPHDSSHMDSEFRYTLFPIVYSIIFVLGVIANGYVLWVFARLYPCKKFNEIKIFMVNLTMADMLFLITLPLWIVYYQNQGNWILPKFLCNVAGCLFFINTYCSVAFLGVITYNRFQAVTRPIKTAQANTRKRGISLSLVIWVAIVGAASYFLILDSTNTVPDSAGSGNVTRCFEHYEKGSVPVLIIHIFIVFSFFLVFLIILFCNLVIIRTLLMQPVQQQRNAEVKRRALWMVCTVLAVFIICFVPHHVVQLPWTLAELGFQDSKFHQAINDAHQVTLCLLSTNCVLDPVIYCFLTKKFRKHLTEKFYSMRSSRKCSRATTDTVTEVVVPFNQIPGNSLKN

IC50 [1] [nM] | Compound | inhibition in vivo at 20 mg/kg (Cavia porcellus [2]) [%] | inhibition in vivo at 20 mg/kg (Cavia porcellus [3]) [%] | ED50 (Cavia porcellus [4]) [mg/kg] | ED50 (Cavia porcellus [5]) [mg/kg]
500 | COc1cc(CCc2ccc(C3=Cc4ccccc4C4=NCC(C)(C)CN34)cc2)cc(OC)c1OC | 17 | 23 | – | –
60 | COc1cc(CCc2ccc(C3=Cc4ccccc4C4=NC(C)(C)CN34)cc2)cc(OC)c1OC | 24 | 17.9 | – | –
35000 | COc1cc(CCc2ccc(-c3cc4ccccc4c4nc(C)cn34)cc2)cc(OC)c1OC | – | – | – | –
9500 | COc1cc(CCc2ccc(-c3cc4ccccc4c4nnc(C)n34)cc2)cc(OC)c1OC | – | – | – | –
40 | COc1cc(CCc2ccc(C3=Cc4ccccc4C4=NCCCN34)cc2)cc(OC)c1OC | – | – | 4.7 | 3
50 | COc1cc(CCc2ccc(C3=Cc4oc(C)cc4C4=NCCN34)cc2)cc(OC)c1OC | – | – | > 10 | 10
89000 | COc1cc(CCc2ccc(-c3cc4ccccc4c4nccn34)cc2)cc(OC)c1OC | – | – | – | –
220 | COc1cc(CCc2ccc(C3=Cc4ccccc4C4=NC(C)CN34)cc2)cc(OC)c1OC (stereo unspecified) | – | – | 16 | 10
10 | COc1cc(CCc2ccc(C3=Cc4ccsc4C4=NCCN34)cc2)cc(OC)c1OC | – | – | 0.8 | 1.1
1140 | COc1cc(CCc2ccc(C3=Nc4ccccc4C4=NCCN34)cc2)cc(OC)c1OC | – | – | 31.4 | 31.9
– | COc1cc(CCc2ccc(C3=Cc4ccccc4C4=NCCN34)cc2)cc(OC)c1OC | – | – | 4.2 | 5
